Values after ≈ are worked out from the molar mass of the structure shown.
Columns and labels:
Type in all cases: functional
Staphylococcus aureus [1] = test: Antibacterial activity against Staphylococcus aureus CMCC(B) 26003 measured after 24 hrs by ELISA; conditions: CMCC(B) 26003, 24 h
Summary of the method: (§1)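 Broth microdilution MIC. Mid-log bacteria in MHB or TSB diluted 1000-fold, inoculated at 10^5 CFU/mL. Compounds added from DMSO stocks; final DMSO at most 0.05%. Incubation 24 h at 37 °C. Growth read as absorbance at 630 nm. MIC taken as the lowest concentration giving complete growth inhibition. Three independent experiments.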

Staphylococcus aureus [2] = test: Antibacterial activity against Staphylococcus aureus CMCC 25923 measured after 24 hrs by ELISA; conditions: CMCC 25923, 24 h; summary of the method: as §1
Streptococcus pyogenes = test: Antibacterial activity against Streptococcus pyogenes CMCC 32067 measured after 24 hrs by ELISA; conditions: CMCC 32067, 24 h; summary of the method: as §1
Streptococcus pneumoniae = test: Antibacterial activity against Streptococcus pneumoniae CMCC 31968 measured after 24 hrs by ELISA; conditions: CMCC 31968, 24 h
Enterococcus faecalis = test: Antibacterial activity against Enterococcus faecalis CMCC 29212 measured after 24 hrs by ELISA; conditions: CMCC 29212, 24 h; summary of the method: as §1
Bacillus subtilis = test: Antibacterial activity against Bacillus subtilis CMCC 63501 measured after 24 hrs by ELISA; conditions: CMCC 63501, 24 h; summary of the method: as §1
Escherichia coli [3] = test: Antibacterial activity against Escherichia coli CMCC 25922 measured after 24 hrs by ELISA; conditions: CMCC 25922, 24 h; summary of the method: as §1
Escherichia coli [4] = test: Antibacterial activity against Escherichia coli CMCC 44568 measured after 24 hrs by ELISA; conditions: CMCC 44568, 24 h; summary of the method: as §1
Pseudomonas aeruginosa [5] = test: Antibacterial activity against Pseudomonas aeruginosa CMCC 27853 measured after 24 hrs by ELISA; conditions: CMCC 27853, 24 h; summary of the method: as §1
Pseudomonas aeruginosa [6] = test: Antibacterial activity against Pseudomonas aeruginosa CMCC 10104 measured after 24 hrs by ELISA; conditions: CMCC 10104, 24 h; summary of the method: as §1

| Compound | MIC (Staphylococcus aureus [1]) [µM] | MIC (Staphylococcus aureus [2]) [µM] | MIC (Streptococcus pyogenes) [µM] | MIC (Streptococcus pneumoniae) [µM] | MIC (Enterococcus faecalis) [µM] | MIC (Bacillus subtilis) [µM] | MIC (Escherichia coli [3]) [µM] | MIC (Escherichia coli [4]) [µM] | MIC (Pseudomonas aeruginosa [5]) [µM] | MIC (Pseudomonas aeruginosa [6]) [µM] |
| --- | --- | --- | --- | --- | --- | --- | --- | --- | --- | --- |
| Cc1ccc(S(=O)(=O)n2cc(/C=N\NC(N)=S)c3cc(Br)ccc32)cc1 | 284 (≈ 128 µg/mL) | > 284 | > 284 | > 284 | > 284 | > 284 | > 284 | > 284 | > 284 | > 284 |
| NC(=O)N/N=C\c1cn(S(=O)(=O)c2ccccc2)c2ccccc12 | 93.6 (≈ 32 µg/mL) | 93.6 (≈ 32 µg/mL) | > 374 | > 374 | > 374 | 93.6 (≈ 32 µg/mL) | > 374 | > 374 | > 374 | > 374 |
| Cc1ccc(S(=O)(=O)n2cc(/C=N\NC(N)=S)c3ccccc32)cc1 | 343 (≈ 128 µg/mL) | > 343 | > 343 | > 343 | > 343 | > 343 | > 343 | > 343 | 343 (≈ 128 µg/mL) | > 343 |
| CC/C(=N/NC(N)=O)c1cn(S(=O)(=O)c2ccc(C)cc2)c2ccccc12 | 333 (≈ 128 µg/mL) | 83.3 (≈ 32 µg/mL) | > 333 | > 333 | > 333 | 333 (≈ 128 µg/mL) | > 333 | > 333 | > 333 | > 333 |
| C/C(=N/NC(N)=S)c1cn(S(=O)(=O)c2ccc(C)cc2)c2ccccc12 | 332 (≈ 128 µg/mL) | 332 (≈ 128 µg/mL) | > 332 | > 332 | 332 (≈ 128 µg/mL) | 166 (≈ 64.1 µg/mL) | 332 (≈ 128 µg/mL) | 332 (≈ 128 µg/mL) | 332 (≈ 128 µg/mL) | > 332 |
| NC(=S)N/N=C\c1cn(S(=O)(=O)c2ccccc2)c2ccc(Br)cc12 | 294 (≈ 128 µg/mL) | > 294 | > 294 | > 294 | > 294 | > 294 | > 294 | > 294 | > 294 | > 294 |
| Cc1ccc(S(=O)(=O)n2cc(/C=N\NC(N)=O)c3cc(Br)ccc32)cc1 | 295 (≈ 128 µg/mL) | > 295 | > 295 | > 295 | > 295 | 9.22 (≈ 4.01 µg/mL) | > 295 | > 295 | > 295 | > 295 |
| CC/C(=N/NC(N)=O)c1cn(S(=O)(=O)c2ccc(C)cc2)c2ccc(Br)cc12 | > 277 | > 277 | > 277 | > 277 | > 277 | > 277 | > 277 | > 277 | > 277 | > 277 |
| C/C(=N/NC(N)=S)c1cn(S(=O)(=O)c2ccccc2)c2ccccc12 | 344 (≈ 128 µg/mL) | 344 (≈ 128 µg/mL) | > 344 | > 344 | > 344 | 172 (≈ 64.1 µg/mL) | 344 (≈ 128 µg/mL) | 344 (≈ 128 µg/mL) | 344 (≈ 128 µg/mL) | > 344 |
| CC/C(=N/NC(N)=S)c1cn(S(=O)(=O)c2ccc(C)cc2)c2ccc(Br)cc12 | 134 (≈ 64.2 µg/mL) | 268 (≈ 128 µg/mL) | > 268 | > 268 | > 268 | > 268 | 268 (≈ 128 µg/mL) | 268 (≈ 128 µg/mL) | > 268 | > 268 |
| CC/C(=N/NC(N)=S)c1cn(S(=O)(=O)c2ccc(C)cc2)c2ccccc12 | 320 (≈ 128 µg/mL) | 320 (≈ 128 µg/mL) | > 320 | > 320 | > 320 | > 320 | > 320 | > 320 | > 320 | > 320 |
| NC(=S)N/N=C\c1cn(S(=O)(=O)c2ccccc2)c2ccccc12 | 179 (≈ 64.1 µg/mL) | > 358 | > 358 | > 358 | > 358 | > 358 | > 358 | > 358 | 358 (≈ 128 µg/mL) | > 358 |
| CC/C(=N/NC(N)=S)c1cn(S(=O)(=O)c2ccccc2)c2ccccc12 | 64 (≈ 24.7 µg/mL) | 332 (≈ 128 µg/mL) | > 332 | > 332 | 166 (≈ 64.1 µg/mL) | 82.9 (≈ 32 µg/mL) | 332 (≈ 128 µg/mL) | 332 (≈ 128 µg/mL) | 332 (≈ 128 µg/mL) | > 332 |
| CC/C(=N/NC(N)=O)c1cn(S(=O)(=O)c2ccccc2)c2ccccc12 | > 346 | 346 (≈ 128 µg/mL) | > 346 | > 346 | > 346 | > 346 | > 346 | > 346 | > 346 | > 346 |
| C/C(=N/NC(N)=S)c1cn(S(=O)(=O)c2ccccc2)c2ccc(Br)cc12 | 284 (≈ 128 µg/mL) | > 284 | > 284 | > 284 | > 284 | 284 (≈ 128 µg/mL) | > 284 | > 284 | > 284 | > 284 |
| NC(=O)N/N=C\c1cn(S(=O)(=O)c2ccccc2)c2ccc(Br)cc12 | 38.1 (≈ 16.1 µg/mL) | 305 (≈ 128 µg/mL) | > 305 | > 305 | > 305 | 19.1 (≈ 8.03 µg/mL) | > 305 | > 305 | > 305 | > 305 |
| Cc1ccc(S(=O)(=O)n2cc(/C=N\NC(N)=O)c3ccccc32)cc1 | 44.9 (≈ 16 µg/mL) | 180 (≈ 64.1 µg/mL) | > 360 | > 360 | > 360 | 44.9 (≈ 16 µg/mL) | 360 (≈ 128 µg/mL) | 360 (≈ 128 µg/mL) | 360 (≈ 128 µg/mL) | > 360 |
| CC/C(=N/NC(N)=S)c1cn(S(=O)(=O)c2ccccc2)c2ccc(Br)cc12 | 276 (≈ 128 µg/mL) | > 276 | > 276 | > 276 | > 276 | 69 (≈ 32.1 µg/mL) | > 276 | > 276 | 276 (≈ 128 µg/mL) | > 276 |
| CC/C(=N/NC(N)=O)c1cn(S(=O)(=O)c2ccccc2)c2ccc(Br)cc12 | > 286 | > 286 | > 286 | > 286 | > 286 | > 286 | > 286 | > 286 | > 286 | > 286 |
| C/C(=N/NC(N)=S)c1cn(S(=O)(=O)c2ccc(C)cc2)c2ccc(Br)cc12 | 276 (≈ 128 µg/mL) | 276 (≈ 128 µg/mL) | > 276 | > 276 | > 276 | > 276 | > 276 | > 276 | > 276 | > 276 |

Source: ChEMBL document CHEMBL4400518, “Synthesis, antimicrobial and cytotoxic activities, and molecular docking studies of N-arylsulfonylindoles containing an aminoguanidine, a semicarbazide, and a thiosemicarbazide moiety” (Eur J Med Chem, 2019)
